# Test system: HEK-293T
# Test: Multiplex assay against HEK293T;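 for Population Tubulin-Different-Phenotype (%): share of the cells with healthy nuclei that show this phenotype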
# Assay type: toxicity, cell-based
# Details: human
# How it was run: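 Per cents of healthy-nucleus cells form the tubulin, mitochondrial-mass and membrane-permeability phenotype values. Live cells were stained at seeding with Hoechst33342, BioTracker Green Microtubule Cytoskeleton Dye, MitoTracker Red and Annexin V Alexa Fluor 680. After compound addition they were imaged on a CQ1 microscope at 37°C and 5% CO2, and CellPathfinder machine-learning gating split them into Hoechst high-intensity objects or normal cells, normal cells into healthy, pyknosed or fragmented nuclei, and pyknosed cells into mitotic or apoptotic.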
# [1] = 12 h, 1 µM, compound concentration 1 uM, replicate 1
# [2] = 12 h, 1 µM, compound concentration 1 uM, replicate 2
# [3] = 12 h, 10 µM, compound concentration 10 uM, replicate 1
# [4] = 12 h, 10 µM, compound concentration 10 uM, replicate 2
# [5] = 24 h, 1 µM, compound concentration 1 uM, replicate 1
# [6] = 24 h, 1 µM, compound concentration 1 uM, replicate 2
# [7] = 24 h, 10 µM, compound concentration 10 uM, replicate 1
# [8] = 24 h, 10 µM, compound concentration 10 uM, replicate 2
# [9] = 48 h, 1 µM, compound concentration 1 uM, replicate 1
# [10] = 48 h, 1 µM, compound concentration 1 uM, replicate 2
# [11] = 48 h, 10 µM, compound concentration 10 uM, replicate 1
# [12] = 48 h, 10 µM, compound concentration 10 uM, replicate 2
structure (smiles),measurement,setting,value
COc1ccccc1CN[C@H]1C2CCN(CC2)[C@H]1C(c1ccccc1)c1ccccc1 [CP-96345],Population Apoptotic (%),[1],61%
same,Population Fragmented Nuclei (%),[1],12%
same,Population Healthy Nuclei (%),[1],37%
same,Population Hoechst High Intensity Objects (%),[1],13%
same,Population Membrane Permeable-Phenotype (%),[1],0%
same,Population Mitochondria Different-Phenotype (%),[1],90%
same,Population Mitotic Cells (%),[1],38%
same,Population Normal (%),[1],86%
same,Population Pyknosed Nuclei (%),[1],50%
same,Population Tubulin-Different-Phenotype (%),[1],80%
same,Total Cell Count,[1],250
same,Population Apoptotic (%),[2],8%
same,Population Fragmented Nuclei (%),[2],3%
same,Population Healthy Nuclei (%),[2],54%
same,Population Hoechst High Intensity Objects (%),[2],3%
same,Population Membrane Permeable-Phenotype (%),[2],10%
same,Population Mitochondria Different-Phenotype (%),[2],17%
same,Population Mitotic Cells (%),[2],91%
same,Population Normal (%),[2],96%
same,Population Pyknosed Nuclei (%),[2],42%
same,Population Tubulin-Different-Phenotype (%),[2],21%
same,Total Cell Count,[2],244
same,Population Apoptotic (%),[3],79%
same,Population Fragmented Nuclei (%),[3],9%
same,Population Healthy Nuclei (%),[3],27%
same,Population Hoechst High Intensity Objects (%),[3],13%
same,Population Membrane Permeable-Phenotype (%),[3],2%
same,Population Mitochondria Different-Phenotype (%),[3],100%
same,Population Mitotic Cells (%),[3],20%
same,Population Normal (%),[3],86%
same,Population Pyknosed Nuclei (%),[3],63%
same,Population Tubulin-Different-Phenotype (%),[3],97%
same,Total Cell Count,[3],296
same,Population Apoptotic (%),[4],25%
same,Population Fragmented Nuclei (%),[4],2%
same,Population Healthy Nuclei (%),[4],36%
same,Population Hoechst High Intensity Objects (%),[4],4%
same,Population Membrane Permeable-Phenotype (%),[4],6%
same,Population Mitochondria Different-Phenotype (%),[4],77%
same,Population Mitotic Cells (%),[4],74%
same,Population Normal (%),[4],95%
same,Population Pyknosed Nuclei (%),[4],60%
same,Population Tubulin-Different-Phenotype (%),[4],74%
same,Total Cell Count,[4],179
same,Population Apoptotic (%),[5],56%
same,Population Fragmented Nuclei (%),[5],11%
same,Population Healthy Nuclei (%),[5],45%
same,Population Hoechst High Intensity Objects (%),[5],16%
same,Population Membrane Permeable-Phenotype (%),[5],6%
same,Population Mitochondria Different-Phenotype (%),[5],87%
same,Population Mitotic Cells (%),[5],43%
same,Population Normal (%),[5],83%
same,Population Pyknosed Nuclei (%),[5],43%
same,Population Tubulin-Different-Phenotype (%),[5],67%
same,Total Cell Count,[5],253
same,Population Apoptotic (%),[6],10%
same,Population Fragmented Nuclei (%),[6],2%
same,Population Healthy Nuclei (%),[6],67%
same,Population Hoechst High Intensity Objects (%),[6],3%
same,Population Membrane Permeable-Phenotype (%),[6],5%
same,Population Mitochondria Different-Phenotype (%),[6],14%
same,Population Mitotic Cells (%),[6],89%
same,Population Normal (%),[6],97%
same,Population Pyknosed Nuclei (%),[6],30%
same,Population Tubulin-Different-Phenotype (%),[6],20%
same,Total Cell Count,[6],333
same,Population Apoptotic (%),[7],81%
same,Population Fragmented Nuclei (%),[7],13%
same,Population Healthy Nuclei (%),[7],39%
same,Population Hoechst High Intensity Objects (%),[7],11%
same,Population Membrane Permeable-Phenotype (%),[7],0%
same,Population Mitochondria Different-Phenotype (%),[7],100%
same,Population Mitotic Cells (%),[7],18%
same,Population Normal (%),[7],88%
same,Population Pyknosed Nuclei (%),[7],47%
same,Population Tubulin-Different-Phenotype (%),[7],99%
same,Total Cell Count,[7],298
same,Population Apoptotic (%),[8],26%
same,Population Fragmented Nuclei (%),[8],5%
same,Population Healthy Nuclei (%),[8],44%
same,Population Hoechst High Intensity Objects (%),[8],2%
same,Population Membrane Permeable-Phenotype (%),[8],4%
same,Population Mitochondria Different-Phenotype (%),[8],75%
same,Population Mitotic Cells (%),[8],73%
same,Population Normal (%),[8],97%
same,Population Pyknosed Nuclei (%),[8],50%
same,Population Tubulin-Different-Phenotype (%),[8],72%
same,Total Cell Count,[8],218
same,Population Apoptotic (%),[9],48%
same,Population Fragmented Nuclei (%),[9],15%
same,Population Healthy Nuclei (%),[9],48%
same,Population Hoechst High Intensity Objects (%),[9],14%
same,Population Membrane Permeable-Phenotype (%),[9],4%
same,Population Mitochondria Different-Phenotype (%),[9],57%
same,Population Mitotic Cells (%),[9],51%
same,Population Normal (%),[9],85%
same,Population Pyknosed Nuclei (%),[9],36%
same,Population Tubulin-Different-Phenotype (%),[9],58%
same,Total Cell Count,[9],334
same,Population Apoptotic (%),[10],8%
same,Population Fragmented Nuclei (%),[10],3%
same,Population Healthy Nuclei (%),[10],86%
same,Population Hoechst High Intensity Objects (%),[10],2%
same,Population Membrane Permeable-Phenotype (%),[10],6%
same,Population Mitochondria Different-Phenotype (%),[10],4%
same,Population Mitotic Cells (%),[10],91%
same,Population Normal (%),[10],97%
same,Population Pyknosed Nuclei (%),[10],9%
same,Population Tubulin-Different-Phenotype (%),[10],13%
same,Total Cell Count,[10],612
same,Population Apoptotic (%),[11],79%
same,Population Fragmented Nuclei (%),[11],16%
same,Population Healthy Nuclei (%),[11],55%
same,Population Hoechst High Intensity Objects (%),[11],13%
same,Population Membrane Permeable-Phenotype (%),[11],0%
same,Population Mitochondria Different-Phenotype (%),[11],98%
same,Population Mitotic Cells (%),[11],20%
same,Population Normal (%),[11],86%
same,Population Pyknosed Nuclei (%),[11],28%
same,Population Tubulin-Different-Phenotype (%),[11],94%
same,Total Cell Count,[11],327
same,Population Apoptotic (%),[12],39%
same,Population Fragmented Nuclei (%),[12],3%
same,Population Healthy Nuclei (%),[12],71%
same,Population Hoechst High Intensity Objects (%),[12],2%
same,Population Membrane Permeable-Phenotype (%),[12],4%
same,Population Mitochondria Different-Phenotype (%),[12],39%
same,Population Mitotic Cells (%),[12],60%
same,Population Normal (%),[12],97%
same,Population Pyknosed Nuclei (%),[12],25%
same,Population Tubulin-Different-Phenotype (%),[12],63%
same,Total Cell Count,[12],330
